ChEMBL document CHEMBL4257520, “Design, synthesis and bioactivity investigation of tetrandrine derivatives as potential anti-cancer agents” (Medchemcomm, 2018)

Tests used:
HEL = assay: Antiproliferative activity against HEL cells after 48 hrs by MTT assay; format: functional, cell-based; conditions: Homo sapiens
Method in brief: (§1)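 MTT assay on human cancer lines held at 37 °C, 95% humidity, 5% CO2. Cells were exposed to compounds at 20.0–0.5 μM for 48 h, then washed twice with PBS. MTT (5 mg mL–1 in PBS) was added for 4 h at 37 °C, the formazan was dissolved in DMSO, and A490 was read. IC50 comes from replicate wells over three independent experiments.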

K562 = assay: Antiproliferative activity against human K562 cells after 48 hrs by MTT assay; format: functional, cell-based; conditions: K562, 48 h; method in brief: as §1
PC-3 = assay: Antiproliferative activity against human PC3 cells after 48 hrs by MTT assay; format: functional, cell-based; conditions: PC-3, 48 h; method in brief: as §1
[1] = Antiproliferative activity against human WM9 cells after 48 hrs by MTT assay; format: functional, cell-based; conditions: WM9, 48 h; method in brief: as §1
MDA-MB-231 = assay: Antiproliferative activity against human MDA-MB-231 cells after 48 hrs by MTT assay; format: functional, cell-based; conditions: MDA-MB-231, 48 h; method in brief: as §1
L02 = assay: Cytotoxicity against human HL7702 cells after 48 hrs by MTT assay; format: cell-based; conditions: L02, 48 h
Method in brief: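 Normal human liver HL7702 cells were assessed by MTT assay, with formazan absorbance as the read-out, to give an IC50 for cytotoxicity.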

Compound	IC50 (K562) [µM]	IC50 (PC-3) [µM]	IC50 (MDA-MB-231) [µM]	IC50 (HEL) [µM]	IC50 [1] [µM]	IC50 (L02) [µM]
CCCS(=O)(=O)Nc1cc(OC)c2cc1C[C@H]1c3c(cc(OC)c(OC)c3Oc3cc4c(cc3OC)CCN(C)[C@H]4Cc3ccc(cc3)O2)CCN1C	4.14	6.64	5.12	6	4.03	12.5
COc1cc(NS(=O)(=O)c2ccccc2F)c2cc1Oc1ccc(cc1)C[C@H]1c3cc(c(OC)cc3CCN1C)Oc1c(OC)c(OC)cc3c1[C@H](C2)N(C)CC3	5.84	5.89	7.89	3.04	4.19	16.3
COc1cc(N)c2cc1Oc1ccc(cc1)C[C@H]1c3cc(c(OC)cc3CCN1C)Oc1c(OC)c(OC)cc3c1[C@H](C2)N(C)CC3	3	2.67	3.55	6.66	6.36	
COc1cc([N+](=O)[O-])c2cc1Oc1ccc(cc1)C[C@H]1c3cc(c(OC)cc3CCN1C)Oc1c(OC)c(OC)cc3c1[C@H](C2)N(C)CC3	9.05	6.81	11.3	7.36	12.1	
COc1cc(NS(=O)(=O)c2c(C(C)C)cc(C(C)C)cc2C(C)C)c2cc1Oc1ccc(cc1)C[C@H]1c3cc(c(OC)cc3CCN1C)Oc1c(OC)c(OC)cc3c1[C@H](C2)N(C)CC3	6.76	5.46	5.43	5.31	2.13	32.1
COc1cc(NS(=O)(=O)c2c(C)cc(C)cc2C)c2cc1Oc1ccc(cc1)C[C@H]1c3cc(c(OC)cc3CCN1C)Oc1c(OC)c(OC)cc3c1[C@H](C2)N(C)CC3	3.24	3.29	5.31	4.81	4.16	21.2
CCCCS(=O)(=O)Nc1cc(OC)c2cc1C[C@H]1c3c(cc(OC)c(OC)c3Oc3cc4c(cc3OC)CCN(C)[C@H]4Cc3ccc(cc3)O2)CCN1C	7.26	5.19	5.33	6.77	6.35	22.5
COc1cc(NS(=O)(=O)c2cc(Cl)cc(Cl)c2)c2cc1Oc1ccc(cc1)C[C@H]1c3cc(c(OC)cc3CCN1C)Oc1c(OC)c(OC)cc3c1[C@H](C2)N(C)CC3	1.47	3.41	3.88	5.68	3.7	13.7
COc1cc(NS(=O)(=O)C(F)(F)F)c2cc1Oc1ccc(cc1)C[C@H]1c3cc(c(OC)cc3CCN1C)Oc1c(OC)c(OC)cc3c1[C@H](C2)N(C)CC3	7.12	5.57	6.69	5.83	5.8	18.6
COc1ccc2cc1Oc1ccc(cc1)C[C@H]1c3cc(c(OC)cc3CCN1C)Oc1c(OC)c(OC)cc3c1[C@H](C2)N(C)CC3 [FANCHININ]	11.8	5.86	8.94	7.45	6.1	44.2
COc1cc(NS(C)(=O)=O)c2cc1Oc1ccc(cc1)C[C@H]1c3cc(c(OC)cc3CCN1C)Oc1c(OC)c(OC)cc3c1[C@H](C2)N(C)CC3	3.57	3.37	5.67	2.6	2.58	14.7
COc1cc(NS(=O)(=O)c2ccccc2[N+](=O)[O-])c2cc1Oc1ccc(cc1)C[C@H]1c3cc(c(OC)cc3CCN1C)Oc1c(OC)c(OC)cc3c1[C@H](C2)N(C)CC3	5.05	7.3	2.51	5.72	3.26	16.2
COc1cc(NS(=O)(=O)c2cccc3cccnc23)c2cc1Oc1ccc(cc1)C[C@H]1c3cc(c(OC)cc3CCN1C)Oc1c(OC)c(OC)cc3c1[C@H](C2)N(C)CC3	1.39	4.3	6.26	2.85	4.53	12.7
CC[C@]1(O)C[C@H]2CN(CCc3c([nH]c4ccccc34)[C@@](C(=O)OC)(c3cc4c(cc3OC)N(C=O)[C@H]3[C@@](O)(C(=O)OC)[C@H](OC(C)=O)[C@]5(CC)C=CCN6CC[C@]43[C@@H]65)C2)C1 [VINCRISTINE]	5.36	5.31	9.86	5.97	4.28	

More lines, main results first:

IC50 (K562) [µM]	IC50 (PC-3) [µM]	IC50 (MDA-MB-231) [µM]	Compound	IC50 (HEL) [µM]	IC50 [1] [µM]	IC50 (L02) [µM]
5.95	5.76	6.84	COc1cc(NS(=O)(=O)c2ccc(Cl)nc2)c2cc1Oc1ccc(cc1)C[C@H]1c3cc(c(OC)cc3CCN1C)Oc1c(OC)c(OC)cc3c1[C@H](C2)N(C)CC3	6.01	7.93	19.5
2.67	2.97	4.81	COc1cc(NS(=O)(=O)c2ccc(Cl)cc2)c2cc1Oc1ccc(cc1)C[C@H]1c3cc(c(OC)cc3CCN1C)Oc1c(OC)c(OC)cc3c1[C@H](C2)N(C)CC3	2.59	3.73	17.1
3.28	3.24	7.79	COc1cc(NS(=O)(=O)c2ccc(F)cc2)c2cc1Oc1ccc(cc1)C[C@H]1c3cc(c(OC)cc3CCN1C)Oc1c(OC)c(OC)cc3c1[C@H](C2)N(C)CC3	1.57	4.33	12.1
3.19	4.86	5.25	COc1cc(NS(=O)(=O)c2ccc(C(C)(C)C)cc2)c2cc1Oc1ccc(cc1)C[C@H]1c3cc(c(OC)cc3CCN1C)Oc1c(OC)c(OC)cc3c1[C@H](C2)N(C)CC3	9.58	4.07	26.2
3.07	4.44	7.48	COc1cc(NS(=O)(=O)c2ccccc2)c2cc1Oc1ccc(cc1)C[C@H]1c3cc(c(OC)cc3CCN1C)Oc1c(OC)c(OC)cc3c1[C@H](C2)N(C)CC3	3.87	1.98	13.5
3.22	3.99	4.56	COc1cccc(S(=O)(=O)Nc2cc(OC)c3cc2C[C@H]2c4c(cc(OC)c(OC)c4Oc4cc5c(cc4OC)CCN(C)[C@H]5Cc4ccc(cc4)O3)CCN2C)c1	8.59	4.11	28.2
3.72	3.98	5.6	COc1cc(NS(=O)(=O)c2ccc(Br)cc2)c2cc1Oc1ccc(cc1)C[C@H]1c3cc(c(OC)cc3CCN1C)Oc1c(OC)c(OC)cc3c1[C@H](C2)N(C)CC3	3.83	8.51	9.38
3.57	4.63	7.42	COc1cc(NS(=O)(=O)c2ccccc2Cl)c2cc1Oc1ccc(cc1)C[C@H]1c3cc(c(OC)cc3CCN1C)Oc1c(OC)c(OC)cc3c1[C@H](C2)N(C)CC3	3.48	4.09	7.91
4.03	4.44	7.12	COc1cc(NS(=O)(=O)c2ccc([N+](=O)[O-])cc2)c2cc1Oc1ccc(cc1)C[C@H]1c3cc(c(OC)cc3CCN1C)Oc1c(OC)c(OC)cc3c1[C@H](C2)N(C)CC3	3.68	4.24	14.1
3.61	3.81	6.55	COc1cc(NS(=O)(=O)c2ccc(C(F)(F)F)cc2)c2cc1Oc1ccc(cc1)C[C@H]1c3cc(c(OC)cc3CCN1C)Oc1c(OC)c(OC)cc3c1[C@H](C2)N(C)CC3	2.87	4.43	8.11
3.47	4.75	6.61	COc1cc(NS(=O)(=O)c2ccc(NC(C)=O)cc2)c2cc1Oc1ccc(cc1)C[C@H]1c3cc(c(OC)cc3CCN1C)Oc1c(OC)c(OC)cc3c1[C@H](C2)N(C)CC3	10.8	3.31	17.5
1.46	3.47	3.81	COc1cc(NS(=O)(=O)c2cccc(Br)c2)c2cc1Oc1ccc(cc1)C[C@H]1c3cc(c(OC)cc3CCN1C)Oc1c(OC)c(OC)cc3c1[C@H](C2)N(C)CC3	2.9	1.68	8.73
1.78	1.94	6.37	COc1cc(NS(=O)(=O)c2cccc([N+](=O)[O-])c2)c2cc1Oc1ccc(cc1)C[C@H]1c3cc(c(OC)cc3CCN1C)Oc1c(OC)c(OC)cc3c1[C@H](C2)N(C)CC3	2.17	3.36	10.1
